From ChEMBL document CHEMBL1811885, “Antiplasmodial sesquiterpene alkaloids from the roots of Maytenus mekongensis” (J Nat Prod, 2011)
≈ marks a conversion by molar mass, not a printed value. Calls of active or inactive are those of the source. No cut-off for these calls is given here.

Legend:
Plasmodium falciparum = assay: Antiplasmodial activity against multi drug-resistant Plasmodium falciparum K1 infected in human type A+ erythrocytes assessed as inhibition of [G-3H]hypoxanthine incorporation after 42 hrs by scintillation counting; assay type: functional, organism-based; settings: for IC50: K1, 42 h
MCF7 = assay: Cytotoxicity against human MCF7 cells by SRB assay; assay type: functional, cell-based
Outline: (§1)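 Colorimetric growth assay following the Skehan method, run on three human lines: KB (oral epidermal carcinoma), MCF7 (breast adenocarcinoma) and NCI-H187 (small cell lung).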

KB = assay: Cytotoxicity against human KB cells by SRB assay; assay type: functional, cell-based; outline: as §1
NCI-H187 = assay: Cytotoxicity against human NCI-H187 cells by SRB assay; assay type: functional, cell-based; outline: as §1

Compound: CC(=O)OC[C@@]12[C@H](OC(C)=O)[C@H](OC(C)=O)[C@@H]3[C@@H](OC(=O)c4ccccc4)[C@@]14O[C@@]3(C)COC(=O)c1cccnc1CC[C@H](C)C(=O)O[C@@H]([C@H](OC(C)=O)[C@@H]2OC(=O)c1ccccc1)[C@]4(C)O
- IC50 (Plasmodium falciparum): 2.5 µM

Compound: CC(=O)OC[C@]12[C@H](OC(C)=O)[C@H](OC(C)=O)[C@@H]3[C@@H](OC(C)=O)[C@@]14O[C@@]3(C)COC(=O)c1cccnc1C(C)C(C)C(=O)O[C@@H]([C@H](OC(C)=O)[C@@H]2OC(C)=O)[C@]4(C)O (some centres undefined)
- Activity (Plasmodium falciparum): inactive

Compound: CC(=O)OC[C@]12[C@H](OC(C)=O)[C@H](OC(C)=O)[C@@H]3[C@@H](OC(C)=O)[C@@]14O[C@@]3(C)COC(=O)c1cccnc1C(C)C(C)C(=O)O[C@@H]([C@H](OC(C)=O)[C@@H]2OC(=O)c1ccccc1)[C@]4(C)O (some centres undefined)
- Activity (Plasmodium falciparum): inactive

Compound: CC(=O)OC[C@@]12[C@H](OC(C)=O)[C@H](OC(C)=O)[C@@H]3[C@@H](OC(=O)c4ccccc4)[C@@]14O[C@@]3(C)COC(=O)c1cccnc1CC[C@H](C)C(=O)O[C@@H]([C@H](OC(C)=O)[C@@H]2OC(C)=O)[C@]4(C)O
- Activity (MCF7): inactive
- IC50 (KB): 46.7 µg/mL (≈ 53.8 µM)
- Activity (NCI-H187): inactive
- IC50 (Plasmodium falciparum): 3.1 µM

Compound: CC(=O)OC[C@@]12[C@H](OC(C)=O)[C@@H](OC(C)=O)[C@@H]3[C@@H](OC(=O)c4ccccc4)[C@@]14O[C@@]3(C)COC(=O)c1cccnc1CC[C@](C)(OC(C)=O)C(=O)O[C@@H]([C@H](OC(C)=O)[C@@H]2OC(C)=O)[C@]4(C)O
- IC50 (Plasmodium falciparum): 3.9 µM

Compound: CC(=O)OC[C@@]12[C@H](OC(C)=O)[C@H](OC(C)=O)[C@@H]3[C@@H](OC(=O)c4ccccc4)[C@@]14O[C@@]3(C)COC(=O)c1cccnc1CC[C@](C)(OC(C)=O)C(=O)O[C@@H]([C@H](OC(C)=O)[C@@H]2OC(=O)c1ccccc1)[C@]4(C)O
- IC50 (Plasmodium falciparum): 3.5 µM

Compound: CC(=O)OC[C@@]12[C@H](OC(C)=O)[C@@H](OC(C)=O)[C@@H]3[C@@H](OC(C)=O)[C@@]14O[C@@]3(C)COC(=O)c1cccnc1[C@@H](C)[C@H](C)C(=O)O[C@@H]([C@H](OC(C)=O)[C@@H]2OC(=O)c1ccccc1)[C@]4(C)O
- Activity (Plasmodium falciparum): inactive

Compound: CC(=O)OC[C@@]12[C@H](OC(C)=O)[C@H](OC(C)=O)[C@@H]3[C@@H](OC(=O)c4ccccc4)[C@@]14O[C@@]3(C)COC(=O)c1cccnc1CC[C@](C)(OC(C)=O)C(=O)O[C@@H]([C@H](OC(C)=O)[C@@H]2OC(C)=O)[C@]4(C)O [MEKONGENSINE]
- Activity (MCF7): inactive
- IC50 (KB): 28.2 µg/mL (≈ 30.5 µM)
- Activity (NCI-H187): inactive
- IC50 (Plasmodium falciparum): 3.1 µM
